In assay [1] the target is T1, Cannabinoid receptor 1 (Rattus norvegicus, UniProt P20272). Put plainly: The compound was tested for Ki value against rat whole brain P2 membrane preparation in presence of enzyme inhibitor PMSF. The method, boiled down: (§1)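 Rat whole-brain P2 membranes (100-150 µg protein) incubated 1 h at 30 °C with 1 nM [3H]CP-55,940 and analogue at 1 nM-10 µM, with or without PMSF (50 µM). Buffer: 50 mM Tris-HCl, 1 mM EDTA, 3 mM MgCl2, 5 mg/mL BSA; ethanol ≤0.4%. Nonspecific binding with 1 µM CP-55,940. Stopped with ice-cold buffer, then rapid filtration on PEI-treated filters. Triplicates; 3-6 experiments; mean ± SE.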
T1 sequence (P20272 whole entry): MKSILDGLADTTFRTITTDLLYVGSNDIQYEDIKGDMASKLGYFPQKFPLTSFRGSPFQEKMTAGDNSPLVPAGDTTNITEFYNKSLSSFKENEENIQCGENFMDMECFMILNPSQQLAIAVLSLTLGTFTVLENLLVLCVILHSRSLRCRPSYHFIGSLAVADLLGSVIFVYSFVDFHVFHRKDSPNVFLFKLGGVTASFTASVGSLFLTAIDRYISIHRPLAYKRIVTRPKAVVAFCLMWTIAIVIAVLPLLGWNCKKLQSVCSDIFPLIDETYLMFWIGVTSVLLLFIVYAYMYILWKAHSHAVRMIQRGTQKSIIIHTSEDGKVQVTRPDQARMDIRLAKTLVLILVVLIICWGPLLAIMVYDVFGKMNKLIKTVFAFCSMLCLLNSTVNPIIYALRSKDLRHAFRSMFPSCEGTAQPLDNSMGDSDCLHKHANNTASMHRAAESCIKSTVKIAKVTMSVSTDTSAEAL

In assay [2] the test system is Mus musculus. Put plainly: The compound tested in vivo for antinociception as measured by tail flick response(TF) activity at 30 mg/kg. Type of assay: functional. The method, boiled down: (§2)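 Mice dosed iv by tail vein in ethanol:emulphor:saline 1:1:18. Tail flick to heat measured at 4 min, with 2-4 s baseline and 10 s cut-off, expressed as %MPE. Same mice then placed in photocell cages; beam breaks counted over 10 min and expressed as % of control. 6 mice/dose. ED50 from probit versus log dose by least-squares regression.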

In assay [3] the test system is Mus musculus. Put plainly: The compound tested in vivo for inhibition of spontaneous activity(SA)at 30 mg/kg. The assay is classed as functional. The arrangement: scale not given: the % may be the effect or the level left. The procedure, abridged: as §2
For assay [4], the system named is Mus musculus. The assay is described as follows: The compound tested in vivo for ring immobility (RI). The assay is classed as functional. The procedure, abridged:
(§3)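 Separate mice dosed iv by tail vein in ethanol:emulphor:saline 1:1:18. Rectal temperature taken by thermistor probe before and 4 min after injection; the change was recorded. Mice then placed on a 5.5-cm ring 16 cm high; time motionless over 5 min was taken as % of 300 s. Immobility ED50 from probit-log dose regression.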

Assay [5] has as its target T1, Cannabinoid receptor 1. Put plainly: The compound was tested for Ki value against rat whole brain P2 membrane preparation in absence of enzyme inhibitor PMSF. The procedure, abridged: as §1
In assay [6] the test system is Mus musculus. Put plainly: The compound tested in vivo for hypothermia as changes in rectal temperature (RT). Type of assay: functional. The method, boiled down:
as §3

The test system of assay [7] is Mus musculus. Put plainly: The compound tested in vivo for antinociception as measured by tail flick response(TF). The assay is classed as functional. The method, boiled down: as §2
Assay [8] has as its system Mus musculus. Put plainly: The compound tested in vivo for inhibition of spontaneous activity(SA). Type of assay: functional. The procedure, abridged:
as §2

The subject of assay [9] is Mus musculus. Put plainly: The compound tested in vivo for ring immobility (RI)a. Type of assay: functional. The method, boiled down:
as §3

From ChEMBL document CHEMBL1132228, “Unique analogues of anandamide: arachidonyl ethers and carbamates and norarachidonyl carbamates and ureas” (J Med Chem, 1999) come the findings set out here.

As a reminder, the Ki is the equilibrium dissociation constant of an inhibitor or competing ligand from its target. Take `CCCCC/C=C\C/C=C\C/C=C\C/C=C\CCCCOC(=O)NCC`: the Ki on Cannabinoid receptor 1 [1] turned out to be 2.2 µM.

On to `CCCCC/C=C\C/C=C\C/C=C\C/C=C\CCCNC(=O)NCC(C)C`, for which the figures for the Activity with Mus musculus [2] and in the assay on Mus musculus [3] were 26% and 59%, respectively. The Ki at Cannabinoid receptor 1 [1] was found to be 0.335 µM.

As for `CCCCC/C=C\C/C=C\C/C=C\C/C=C\CCCCOCCO`, at Cannabinoid receptor 1 [1], the inhibition constant Ki was found to be 0.797 µM.

Regarding `CCCCC/C=C\C/C=C\C/C=C\C/C=C\CCCCOC`, at Cannabinoid receptor 1 [1], the Ki is 4.26 µM.

One may read the ED50 as the dose at which the effect has come halfway, by size or by number of responders. Consider `CCCCC/C=C\C/C=C\C/C=C\C/C=C\CCCNC(=O)NCCC`, for which the ED50 in the assay with Mus musculus [4] turned out to be 5.4 mg/kg; in the assay with Mus musculus [6] it was 3.4 mg/kg; in the assay on Mus musculus [7], 8.9 mg/kg; in the assay on Mus musculus [8], 7.2 mg/kg. Moreover, the results for the Ki on Cannabinoid receptor 1 [1] and at Cannabinoid receptor 1 [5] were 0.091 µM and 0.17 µM, respectively.

On to `C=CCOCCCC/C=C\C/C=C\C/C=C\C/C=C\CCCCC`, for which the Ki on Cannabinoid receptor 1 [1] was 1.17 µM.

`CCCCC/C=C\C/C=C\C/C=C\C/C=C\CCCCOCCCC`: the Ki at Cannabinoid receptor 1 [1] was determined as 1.71 µM.

Turning to `CCCCC/C=C\C/C=C\C/C=C\C/C=C\CCCCOC(C)C`, the Ki on Cannabinoid receptor 1 [1] was determined as 0.871 µM.

As for `CCCCC/C=C\C/C=C\C/C=C\C/C=C\CCCNC(=O)NC(C)C`, the ED50 turned out to be 38 mg/kg in the assay with Mus musculus [4], 1.28 mg/kg with Mus musculus [6], 2.4 mg/kg with Mus musculus [7] and 5.8 mg/kg in the assay on Mus musculus [8]. For the same molecule, the Ki came out at 0.131 µM at Cannabinoid receptor 1 [1] and 0.204 µM at Cannabinoid receptor 1 [5].

Consider `CCCCC/C=C\C/C=C\C/C=C\C/C=C\CCCNC(=O)NCC`, for which the 50% effective dose (ED50) in the assay on Mus musculus [4] came to 19.9 mg/kg; with Mus musculus [6], 16.2 mg/kg; in the assay on Mus musculus [7], 3.3 mg/kg; with Mus musculus [8], 2.8 mg/kg. Also, the Ki on Cannabinoid receptor 1 [1] worked out at 0.156 µM.

As for `CCCCC/C=C\C/C=C\C/C=C\C/C=C\CCCCOCCF`, the Ki on Cannabinoid receptor 1 [1] amounted to 0.885 µM.

`CCCCC/C=C\C/C=C\C/C=C\C/C=C\CCCNC(=O)OC(C)C`: the Activity came out at 3% with Mus musculus [2] and 35% in the assay with Mus musculus [3]. Moreover, the Ki on Cannabinoid receptor 1 [1] worked out at 1.23 µM.

For `CCCCC/C=C\C/C=C\C/C=C\C/C=C\CCCCOCC(C)C`, the Ki on Cannabinoid receptor 1 [1] is 2.48 µM.

For the molecule `CCCCC/C=C\C/C=C\C/C=C\C/C=C\CCCCOC(C)CC` (stereo not given), at Cannabinoid receptor 1 [1], the inhibitory constant (Ki) is 1.31 µM.

In the case of `CCCCC/C=C\C/C=C\C/C=C\C/C=C\CCCCOC(=O)NCCC`, on Cannabinoid receptor 1 [1], the inhibition constant (Ki) was found to be 0.471 µM.

For the molecule `CCCCC/C=C\C/C=C\C/C=C\C/C=C\CCCCOC(=O)NC(C)C`, at Cannabinoid receptor 1 [1], the Ki turned out to be 0.995 µM.

Regarding `C#CCOCCCC/C=C\C/C=C\C/C=C\C/C=C\CCCCC`, on Cannabinoid receptor 1 [1], the Ki was 1.58 µM.

On to `CCCCC/C=C\C/C=C\C/C=C\C/C=C\CCCNC(=O)NCCO`, for which the ED50 in the assay with Mus musculus [4] was 3.9 mg/kg; in the assay with Mus musculus [6], 2.6 mg/kg; with Mus musculus [7], 4 mg/kg; with Mus musculus [8] it was 3.1 mg/kg. For the same molecule, the Ki on Cannabinoid receptor 1 [1] turned out to be 0.347 µM.

With `CCCCC/C=C\C/C=C\C/C=C\C/C=C\CCCCOCC`, at Cannabinoid receptor 1 [1], the Ki was determined as 2.2 µM.

As for `CCCCC/C=C\C/C=C\C/C=C\C/C=C\CCCNC(=O)OCCF`, the Activity in the assay on Mus musculus [2] was 20%; in the assay with Mus musculus [3], 18%. Besides, the Ki at Cannabinoid receptor 1 [1] is 0.331 µM.

For `CCCCC/C=C\C/C=C\C/C=C\C/C=C\CCCNC(=O)OCC`, the Activity in the assay on Mus musculus [2] was determined as 5%; with Mus musculus [3], 36%. In addition, the Ki at Cannabinoid receptor 1 [1] came out at 0.218 µM.

In the assay on Mus musculus [4], `CCCCC/C=C\C/C=C\C/C=C\C/C=C\CCCNC(=O)NCCOC` came in with an ED50 of 3 mg/kg. Further, the Activity in the assay with Mus musculus [2] is recorded as 32%; with Mus musculus [3], 69%. In addition, the inhibition constant (Ki) on Cannabinoid receptor 1 [1] stood at 0.746 µM.

With `CCCCC/C=C\C/C=C\C/C=C\C/C=C\CCCNC(=O)NC`, the median effective dose (ED50) is 4.51 mg/kg with Mus musculus [4], 2.2 mg/kg in the assay on Mus musculus [6], 12.3 mg/kg with Mus musculus [7] and 9.9 mg/kg with Mus musculus [8]. Besides, at Cannabinoid receptor 1 [1], the Ki turned out to be 0.436 µM.

Turning to `CCCCC/C=C\C/C=C\C/C=C\C/C=C\CCCCOCCC`, on Cannabinoid receptor 1 [1], the Ki stood at 1.08 µM.

Regarding `CCCCC/C=C\C/C=C\C/C=C\C/C=C\CCCCOCC1CC1`, the Ki at Cannabinoid receptor 1 [1] is 0.578 µM.

`CCCCC/C=C\C/C=C\C/C=C\C/C=C\CCCNC(=O)NCCF`: the ED50 in the assay on Mus musculus [9] was found to be 4.48 mg/kg; in the assay on Mus musculus [6] it was 0.85 mg/kg; with Mus musculus [7] it was 6.4 mg/kg; in the assay with Mus musculus [8], 3.5 mg/kg. The Ki at Cannabinoid receptor 1 [1] was 0.055 µM; at Cannabinoid receptor 1 [5] it was 0.052 µM.

With `CCCCC/C=C\C/C=C\C/C=C\C/C=C\CCCC(=O)NCCO` [ANANDAMIDE], in the assay on Mus musculus [7], the 50% effective dose (ED50) was determined as 6.2 mg/kg.
